Assay results published in ChEMBL document CHEMBL1147109, “Genetic elements carrying erm(B) in Streptococcus pyogenes and association with tet(M) tetracycline resistance gene” (2007).
In brackets after ≈: the same amount, converted by molar mass.

How the values were obtained:
[1] = test system: Streptococcus pyogenes; assay: Antimicrobial activity against erythromycin-resistant Streptococcus pyogenes C-105 transconjugated with erm(B) and tet(M) genes; format: functional
Outline: (§1)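 Transconjugants came from membrane-filter mating of the donor strain into recipient S. pyogenes 12RF (rifampin- and fusidic acid-resistant), done at least three times, and were confirmed by PCR to carry erm(B) and tet(M). MICs were then determined by broth microdilution to CLSI recommendations, with S. pneumoniae ATCC 49619 as quality control.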

[2] = test system: Streptococcus pyogenes; assay: Antimicrobial activity against erythromycin-resistant Streptococcus pyogenes E-115 transconjugated with erm(B) and tet(M) genes; format: functional; outline: as §1
[3] = test system: Streptococcus pyogenes; assay: Antimicrobial activity against erythromycin-resistant Streptococcus pyogenes B-83 transconjugated with erm(B) and tet(M) genes; format: functional; outline: as §1
[4] = test system: Streptococcus pyogenes; assay: Antimicrobial activity against erythromycin-resistant Streptococcus pyogenes A-3 transconjugated with erm(B) and tet(M) genes; format: functional; outline: as §1
[5] = test system: Streptococcus pyogenes; assay: Antimicrobial activity against tetracyclin-resistant Streptococcus pyogenes C-105 transconjugated with erm(B) and tet(M) genes; format: functional; outline: as §1
[6] = test system: Streptococcus pyogenes; assay: Antimicrobial activity against erythromycin-resistant Streptococcus pyogenes D-112 transconjugated with erm(B) and tet(M) genes; format: functional; outline: as §1
[7] = test system: Streptococcus pyogenes; assay: Antimicrobial activity against tetracyclin-resistant Streptococcus pyogenes cMLS isolate expressing erm(B); format: functional
Outline: (§2)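 Broth microdilution MICs run to CLSI recommendations on clinical erm(B)-carrying S. pyogenes isolates, with S. pneumoniae ATCC 49619 as quality control. In some isolates, tetracycline MICs were also measured on cells grown for no longer than 20 h on brain heart infusion agar, with or without subinhibitory tetracycline (0.05 μg/ml).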

[8] = test system: Streptococcus pyogenes; assay: Antimicrobial activity against tetracycline-susceptible Streptococcus pyogenes cMLS isolate F; format: functional
Outline: (§3)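 Broth microdilution MICs per CLSI against clinical S. pyogenes isolates carrying erm(B); S. pneumoniae ATCC 49619 as quality control. For some isolates, tetracycline MICs were also read after induction: colonies from overnight brain heart infusion agar were grown on brain heart infusion agar with or without subinhibitory tetracycline (0.05 μg/ml), harvested within 20 h, then tested.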

[9] = test system: Streptococcus pyogenes; assay: Antimicrobial activity against tetracycline-resistant Streptococcus pyogenes cMLS isolate C expressing tet(M), Xis, tnpA, tnpR gene
[10] = test system: Streptococcus pyogenes; assay: Antimicrobial activity against Streptococcus pyogenes cMLS isolate B expressing tet(M), int, Xis gene; format: functional; outline: as §2
[11] = test system: Streptococcus pyogenes; assay: Antimicrobial activity against tetracycline-susceptible Streptococcus pyogenes cMLS isolate E expressing tet(M), tndX gene; format: functional; outline: as §3
[12] = test system: Streptococcus pyogenes; assay: Antimicrobial activity against Streptococcus pyogenes iMLS-A isolate A expressing tet(M), tndX gene; format: functional; outline: as §3
[13] = test system: Streptococcus pyogenes; assay: Antimicrobial activity against tetracycline-susceptible Streptococcus pyogenes cMLS isolate G expressing tnpA, tnpR gene; format: functional; outline: as §3
[14] = test system: Streptococcus pyogenes; assay: Antimicrobial activity against tetracycline-susceptible Streptococcus pyogenes iMLS-A isolate expressing erm(B); format: functional; outline: as §3
[15] = test system: Streptococcus pyogenes; assay: Antimicrobial activity against tetracycline-susceptible Streptococcus pyogenes cMLS isolate expressing erm(B); format: functional; outline: as §3
[16] = test system: Streptococcus pyogenes; assay: Antimicrobial activity against tetracycline-susceptible Streptococcus pyogenes cMLS isolate D expressing tet(M), Xis, tnpA, tnpR gene; format: functional; outline: as §3

SMILES | MIC [1] | MIC [2] | MIC [3] | MIC [4] | MIC [5] | MIC [6] | MIC [7] | MIC [8] | MIC [9] | MIC [10] | MIC [11] | MIC [12] | MIC [13] | MIC [14] | MIC [15] | MIC [16]
CC[C@H]1OC(=O)[C@H](C)[C@@H](O[C@H]2C[C@@](C)(OC)[C@@H](O)[C@H](C)O2)[C@H](C)[C@@H](O[C@@H]2O[C@H](C)C[C@H](N(C)C)[C@H]2O)[C@](C)(O)C[C@@H](C)C(=O)[C@H](C)[C@@H](O)[C@]1(C)O [ERYTHROMYCIN] | > 128 µg/mL | > 128 µg/mL | > 128 µg/mL | > 128 µg/mL | > 128 µg/mL | > 128 µg/mL |  |  |  |  |  |  |  |  |  | 
CN(C)[C@@H]1C(O)=C(C(N)=O)C(=O)[C@@]2(O)C(O)=C3C(=O)c4c(O)cccc4[C@@](C)(O)[C@H]3C[C@@H]12 [TETRACYCLINE] | 32 µg/mL (≈ 72 µM) | 0.25 µg/mL (≈ 0.563 µM) | 32 µg/mL (≈ 72 µM) | 0.25 µg/mL (≈ 0.563 µM) | 32 µg/mL (≈ 72 µM) | 0.25 µg/mL (≈ 0.563 µM) | 32 µg/mL (≈ 72 µM) | 0.125 µg/mL (≈ 0.281 µM) | 32 µg/mL (≈ 72 µM) | 32 µg/mL (≈ 72 µM) | 0.125 µg/mL (≈ 0.281 µM) | 0.125 µg/mL (≈ 0.281 µM) | 0.125 µg/mL (≈ 0.281 µM) | ≤ 0.125 µg/mL | ≤ 0.125 µg/mL | 0.125 µg/mL (≈ 0.281 µM)
